In ChEMBL document CHEMBL3217724, “Synthesis and evaluation of a series of benzothiophene acrylonitrile analogs as anticancer agents” (Medchemcomm, 2013):
Active and inactive are the calls of the source. No cut-off for these calls is given here.

Key:
[1] = Growth inhibition of human OVCAR8 cells; assay type: functional; settings: OVCAR-8
How it was run: (§1)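 NCI 60-human-cancer-cell-line panel, five-dose screen after a preliminary screen. GI50 is the molar concentration giving 50% growth inhibition.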

[2] = Growth inhibition of human OVCAR4 cells; assay type: functional; settings: OVCAR-4; how it was run: as §1
[3] = Growth inhibition of human OVCAR3 cells; assay type: functional; settings: OVCAR-3; how it was run: as §1
SK-MEL-5 = assay: Growth inhibition of human SK-MEL-5 cells; assay type: functional; how it was run: as §1
SK-MEL-2 = assay: Growth inhibition of human SK-MEL-2 cells; assay type: functional; how it was run: as §1
SK-MEL-28 = assay: Growth inhibition of human SK-MEL-28 cells; assay type: functional; how it was run: as §1
M14 = assay: Growth inhibition of human M14 cells; assay type: functional; how it was run: as §1
MDA-MB-435 = assay: Growth inhibition of human MDA-MB-435 cells; assay type: functional; how it was run: as §1
Malme-3M = assay: Growth inhibition of human MALME-3M cells; assay type: functional; how it was run: as §1
U-251 = assay: Growth inhibition of human U251 cells; assay type: functional
How it was run: (§2)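 NCI 60-cell-line panel, five-dose screen; GI50 is the molar concentration giving 50% growth inhibition.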

[4] = Growth inhibition of human LOXIMVI cells; assay type: functional; settings: LOX IMVI; how it was run: as §1
SNB-75 = assay: Growth inhibition of human SNB75 cells; assay type: functional; how it was run: as §2
SNB-19 = assay: Growth inhibition of human SNB19 cells; assay type: functional; how it was run: as §2
[5] = Growth inhibition of human SF539 cells; assay type: functional; settings: SF-539; how it was run: as §1
[6] = Growth inhibition of human SF295 cells; assay type: functional; settings: SF-295; how it was run: as §1
SW-620 = assay: Growth inhibition of human SW620 cells; assay type: functional; how it was run: as §2
SF-268 = assay: Growth inhibition of human SF268 cells; assay type: functional; how it was run: as §1
HT-29 = assay: Growth inhibition of human HT-29 cells; assay type: functional; how it was run: as §1
KM12 = assay: Growth inhibition of human KM12 cells; assay type: functional; how it was run: as §1
[7] = Growth inhibition of human HCT15 cells; assay type: functional; settings: HCT-15; how it was run: as §1
[8] = Growth inhibition of human HCC2998 cells; assay type: functional; settings: HCC 2998; how it was run: as §1
HCT-116 = assay: Growth inhibition of human HCT116 cells; assay type: functional; how it was run: as §1
COLO 205 = assay: Growth inhibition of human COLO205 cells; assay type: functional; how it was run: as §1
NCI-H460 = assay: Growth inhibition of human NCI-H460 cells; assay type: functional; how it was run: as §1
NCI-H522 = assay: Growth inhibition of human NCI-H522 cells; assay type: functional; how it was run: as §1
NCI-H322M = assay: Growth inhibition of human NCI-H322M cells; assay type: functional; how it was run: as §1
NCI-H226 = assay: Growth inhibition of human NCI-H226 cells; assay type: functional; how it was run: as §1
NCI-H23 = assay: Growth inhibition of human NCI-H23 cells; assay type: functional; how it was run: as §1
[9] = Growth inhibition of human HOP92 cells; assay type: functional; settings: HOP-92; how it was run: as §1
[10] = Growth inhibition of human EKVX cells; assay type: functional; how it was run: as §1
HOP-62 = assay: Growth inhibition of human HOP62 cells; assay type: functional; how it was run: as §1
SR = assay: Growth inhibition of human SR cells; assay type: functional; how it was run: as §2
A549 = assay: Growth inhibition of human A549 cells; assay type: functional; how it was run: as §1
RPMI-8226 = assay: Growth inhibition of human RPMI8226 cells; assay type: functional; how it was run: as §1
K562 = assay: Growth inhibition of human K562 cells; assay type: functional; how it was run: as §1
[11] = Growth inhibition of human MOLT4 cells; assay type: functional; settings: MOLT-4; how it was run: as §1
HL-60(TB) = assay: Growth inhibition of human HL-60(TB) cells; assay type: functional; how it was run: as §1
CCRF-CEM = assay: Growth inhibition of human CCRF-CEM cells; assay type: functional; how it was run: as §1
PC-3 [12] = assay: Induction of apoptosis in human PC3 cells assessed as formation of mitotic castastrophe at 10 to 100 nM after 72 hrs by Hoechst 33342 staining; assay type: functional, cell-based
How it was run: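 PC3 prostate cancer cells were treated 72 h at 10 and 100 nM. Nuclei were stained with Hoechst 33342 and visualized by fluorescence imaging.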

[13] = molecular target: T1, Tubulin beta (Homo sapiens) (UniProt P68371+Q9H4B7+Q13509+P04350+Q3ZCM7+P07437+Q13885+Q9BVA1+Q9BUF5+A6NNZ2); assay: Inhibition of tubulin beta in human PC3 cells assessed as multiple spindle-poles formation at 100 nM after 24 hrs by DAPI-staining based immunofluorescence assay; assay type: cell-based; settings: PC-3
How it was run: (§3)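 PC3 cells were treated 24 h at 100 nM, with docetaxel 100 nM for comparison. Tubulin immunofluorescence with DAPI nuclear counterstain was used to score chromosome overduplication and multiple spindle poles.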

[14] = molecular target: T1, Tubulin beta (Homo sapiens); assay: Inhibition of tubulin beta in human PC3 cells assessed as chromosomal overduplication at 100 nM after 24 hrs by DAPI-staining based immunofluorescence assay; assay type: cell-based; settings: PC-3; how it was run: as §3
PC-3 [15] = assay: Induction of beta tubulin de-stabilization in human PC3 cells at 1 to 100 nM after 24 hrs by DAPI-staining based immunofluorescence assay; assay type: cell-based
How it was run: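 PC3 cells were treated 24 h at 1, 10 and 100 nM, then immunostained for beta-tubulin with DAPI nuclear counterstain. Docetaxel (stabilizer) and vinblastine (destabilizer) at 10 nM served as references.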

Tubulin (Homo sapiens) = Tubulin (Homo sapiens) (UniProt P68371+Q9H4B7+P0DPH7+P68366+Q13509+Q71U36+P04350+Q3ZCM7+P07437+P68363+Q9BQE3+Q6PEY2+Q13885+Q9BVA1+Q9BUF5); assay: Inhibition of tubulin polymerization (unknown origin) after 1 hr; assay type: protein-complex assay
How it was run: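 Purified tubulin was allowed to polymerize for 1 h with increasing concentrations of compound. Docetaxel and vinblastine were the stabilizing and destabilizing references.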

LLC-PK1 [16] = assay: Resistance factor, ratio of GI50 for pig LLC-PK1 cells expressing MDR1 to GI50 for pig LLC-PK1 cells; parameters: species or system Sus scrofa
How it was run: (§4)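 Porcine epithelial L-MDR1 (P-gp expressing) cells and their non-expressing parent line were exposed to compound for 72 h. Viability was read with AlamarBlue dye and GI50 derived. P-gp expression was verified by Western blot with β-actin as loading control. The resistance ratio compares GI50 in MDR1 versus parent cells.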

LLC-PK1 [17] = assay: Growth inhibition of pig LLC-PK1 cells expressing MDR1 by Alamar Blue assay; assay type: functional; settings: Sus scrofa; how it was run: as §4
[18] = Growth inhibition of pig LLC-PK1 cells by Alamar Blue assay; assay type: cell-based, Sus scrofa
How it was run: (§5)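 Cell viability was read with AlamarBlue dye in 96-well format and GI50 values derived, to assess P-gp effects. Cells were P-gp-expressing NCI/ADR-Res ovarian cancer cells and L-MDR1 porcine epithelial cells, each with its non-expressing parent line. P-gp expression was confirmed by Western blot with β-actin as loading control. Resistance is the GI50 in the P-gp line over the GI50 in the parent line.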

[19] = Growth inhibition of P-gp expressing human NCI-ADR-RES cells by Alamar Blue assay; assay type: functional
How it was run: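 72-h cytotoxicity in 96-well plates with AlamarBlue viability dye, giving GI50. Line 1 uses docetaxel-resistant PC3 prostate cells (PC3-DR), and line 2 uses NCI/ADR-Res ovarian cells. P-gp expression in both was confirmed by Western blot, with β-actin as the loading control.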

[20] = Growth inhibition of human OVCAR8 cells by Alamar Blue assay; assay type: functional; settings: OVCAR-8; how it was run: as §5
PC-3 [21] = assay: Growth inhibition of human PC3 cells after 72 hrs by Alamar Blue assay; assay type: functional; settings: PC-3, 72 h
How it was run: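 PC3 prostate cancer cells and docetaxel-resistant PC3-DR cells were exposed to drug for 72 hours in 96-well format. Viability was read with AlamarBlue dye and GI50 derived. Resistance is the GI50 in PC3-DR over the GI50 in parental PC3.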

T47D = assay: Growth inhibition of human T47D cells; assay type: functional; how it was run: as §2
[22] = Growth inhibition of human Hs578T cells; assay type: functional; settings: Hs-578T; how it was run: as §1
[23] = Growth inhibition of human BT549 cells; assay type: functional; settings: BT-549; how it was run: as §1
MDA-MB-231 = assay: Growth inhibition of human MDA-MB-231 cells; assay type: functional; how it was run: as §1
DU-145 = assay: Growth inhibition of human DU145 cells; assay type: functional; how it was run: as §1
MCF7 = assay: Growth inhibition of human MCF7 cells; assay type: functional; how it was run: as §1
[24] = Growth inhibition of human UO31 cells; assay type: functional; settings: UO-31; how it was run: as §2
PC-3 [25] = assay: Growth inhibition of human PC3 cells; assay type: functional; how it was run: as §1
TK-10 = assay: Growth inhibition of human TK10 cells; assay type: functional; how it was run: as §2
[26] = Growth inhibition of human RXF393 cells; assay type: functional; settings: RXF 393; how it was run: as §1
SN12C = assay: Growth inhibition of human SN12C cells; assay type: functional; how it was run: as §2
ACHN = assay: Growth inhibition of human ACHN cells; assay type: functional; how it was run: as §1
CAKI-1 = assay: Growth inhibition of human Caki1 cells; assay type: functional; how it was run: as §1
A498 = assay: Growth inhibition of human A498 cells; assay type: functional; how it was run: as §1
SK-OV-3 = assay: Growth inhibition of human SKOV3 cells; assay type: functional; how it was run: as §2
786-0 = assay: Growth inhibition of human 786-0 cells; assay type: functional; how it was run: as §1
[27] = Growth inhibition of human NCI-ADR-RES cells; assay type: functional; how it was run: as §1
[28] = Growth inhibition of human OVCAR5 cells; assay type: functional; settings: OVCAR-5; how it was run: as §1
PC-3 [29] = assay: cells; settings: Homo sapiens, PC-3, 72 h

COc1cc(/C(C#N)=C/c2cc3ccccc3s2)cc(OC)c1OC
GI50 [1]: 23.5 nM
GI50 [2]: > 100 nM
GI50 [3]: 23 nM
GI50 (SK-MEL-5): 34.4 nM
GI50 (SK-MEL-2): 41.6 nM
GI50 (SK-MEL-28): > 100 nM
GI50 (M14): 37.9 nM
GI50 (MDA-MB-435): 23.5 nM
GI50 (Malme-3M): 23.3 nM
GI50 (U-251): 50 nM
GI50 [4]: 48.7 nM
GI50 (SNB-75): 41.5 nM
GI50 (SNB-19): 44 nM
GI50 [5]: 24.8 nM
GI50 [6]: 33.7 nM
GI50 (SW-620): 40.8 nM
GI50 (SF-268): 46.7 nM
GI50 (HT-29): 31.9 nM
GI50 (KM12): 22.2 nM
GI50 [7]: 46.1 nM
GI50 [8]: 16.3 nM
GI50 (HCT-116): 49.4 nM
GI50 (COLO 205): 46.9 nM
GI50 (NCI-H460): 35.9 nM
GI50 (NCI-H522): 29.7 nM
GI50 (NCI-H322M): 51.7 nM
GI50 (NCI-H226): > 100 nM
GI50 (NCI-H23): 52.3 nM
GI50 [9]: 17.9 nM
GI50 [10]: 52.1 nM
GI50 (HOP-62): 98.9 nM
GI50 (SR): 46.6 nM
GI50 (A549): 41.2 nM
GI50 (RPMI-8226): 28.6 nM
GI50 (K562): 30.4 nM
GI50 [11]: 39.7 nM
GI50 (HL-60(TB)): 24.4 nM
GI50 (CCRF-CEM): 25.1 nM
Activity (PC-3 [12]): Active
inhibition [13]: Active
inhibition [14]: Active
Activity (PC-3 [15]): Active
inhibition (Tubulin (Homo sapiens)): Dose-dependent effect
RatioGI50 (LLC-PK1 [16]): 1.2
GI50 (LLC-PK1 [17]): 11.7 nM
GI50 [18]: 9.7 nM
GI50 [19]: 3.2 nM
GI50 [20]: 5.2 nM
GI50 (PC-3 [21]): 8.6 nM
GI50 (T47D): > 100 nM
GI50 [22]: 42.7 nM
GI50 [23]: 36.6 nM
GI50 (MDA-MB-231): 33 nM
GI50 (DU-145): 21.1 nM
GI50 (MCF7): 40.2 nM
GI50 [24]: 52.4 nM
GI50 (PC-3 [25]): 45 nM
GI50 (TK-10): 36.3 nM
GI50 [26]: 24.9 nM
GI50 (SN12C): 68.4 nM
GI50 (ACHN): 73.2 nM
GI50 (CAKI-1): 51.4 nM
GI50 (A498): 28.8 nM
GI50 (SK-OV-3): 47.2 nM
GI50 (786-0): 12.2 nM
GI50 [27]: 27.5 nM
GI50 [28]: 61.5 nM
GI50 (PC-3 [29]): 7.6 nM
